This note sets out measurements from ChEMBL document CHEMBL1141250, “Isolation, structure, and coccidiostat activity of coccidiostatin A” (J Nat Prod, 2007).

The subject of data set [1] is HFF. Put plainly: Cytotoxicity against human HFF cells at 1 ug/ml by Ex-Bes assay. Format: cell-based.
In data set [2] the test system is HFF. Put plainly: Cytotoxicity against human HFF cells at =< 0.125 ug/ml by Ex-Bes assay. The format is cell-based.
Data set [3] deals with Besnoitia jellisoni. The experiment in a line: Antiprotozoal activity against Besnoitia jellisoni trophozoites in HFF cells assessed as intactness of cell monolayer after 4 days by Ex-Bes assay. Format: functional. Conditions: 96 h, read-out: ED50 (the source's name). The essentials: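 Whole-cell in vitro Ex-Bes (extended Besnoitia) assay: B. jellisoni trachyzoites treated with test compounds. ED50 is the concentration giving 50% reduction of trachyzoites relative to an untreated control, read visually. Value is the average of two experiments run in duplicate.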

The subject of data set [4] is Eimeria mitis. The experiment in a line: Anticococcidal activity against Eimeria mitis infected chick assessed as reduction of oocyst at 150 ppm after 48 hrs relative to control. The arrangement: scale not given: the % may be the effect or the level left. Format: functional. In short, it runs like this:
(§1)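 In vivo test in the minibird assay for coccidiosis (MAC) using Eimeria-infected chickens. Compounds were tested as purified material. Activity in this assay guided fractionation of the fungal extract.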

Data set [5] concerns Eimeria maxima. The experiment in a line: Anticococcidal activity against Eimeria maxima infected chick assessed as reduction of oocyst at 150 ppm after 48 hrs relative to control. The format is functional, organism-based. In short, it runs like this:
as §1

Data set [6] deals with Eimeria praecox. Put plainly: Anticococcidal activity against Eimeria praecox infected chick assessed as reduction of oocyst at 150 ppm after 48 hrs relative to control. The format is functional. The essentials:
as §1

Data set [7] deals with Eimeria maxima. The experiment in a line: Anticococcidal activity against Eimeria maxima infected chick at 75 to 150 ppm. Format: functional, organism-based. The essentials:
as §1

Data set [8] deals with Eimeria mitis. The experiment in a line: Anticococcidal activity against Eimeria mitis infected chick at 75 to 150 ppm. The format is functional, organism-based. The essentials:
as §1

The subject of data set [9] is Eimeria praecox. Put plainly: Anticococcidal activity against Eimeria praecox infected chick assessed as reduction of oocyst at 75 ppm after 48 hrs relative to control. The format is functional. In short, it runs like this:
as §1

Data set [10] relates to Eimeria acervulina. The experiment in a line: Anticococcidal activity against Eimeria acervulina infected chick assessed as reduction of oocyst at 150 ppm after 48 hrs relative to control. The arrangement: scale not given: the % may be the effect or the level left. The format is functional. In short, it runs like this: as §1
Data set [11] has as its system Eimeria acervulina. Put plainly: Anticococcidal activity against Eimeria acervulina infected chick assessed as reduction of oocyst at 75 ppm after 48 hrs relative to control. The format is functional. The arrangement: scale not given: the % may be the effect or the level left. The essentials: as §1
Data set [12] relates to HFF. Put plainly: Cytotoxicity against human HFF cells at 500 ppm by Ex-Bes assay. The format is cell-based.
For data set [13], the system named is Eimeria praecox. The experiment in a line: Anticococcidal activity against Eimeria praecox infected chick at 75 to 150 ppm. Format: functional. The essentials: as §1
The test system of data set [14] is Eimeria tenella. Put plainly: Anticococcidal activity against Eimeria tenella infected chick at 75 to 150 ppm. The format is functional, organism-based. In short, it runs like this:
as §1

For data set [15], the system named is Eimeria maxima. Put plainly: Anticococcidal activity against Eimeria maxima infected chick assessed as reduction of oocyst at 75 ppm after 48 hrs relative to control. The format is functional, organism-based. The essentials:
as §1

Data set [16] has as its system Eimeria tenella. The experiment in a line: Anticococcidal activity against Eimeria tenella infected chick assessed as reduction of oocyst at 150 ppm after 48 hrs relative to control. Format: functional. The arrangement: scale not given: the % may be the effect or the level left. In short, it runs like this: as §1
Data set [17] relates to Eimeria acervulina. The experiment in a line: Anticococcidal activity against Eimeria acervulina infected chick at 75 to 150 ppm. The format is functional, organism-based. The essentials:
as §1

Data set [18] relates to Eimeria maxima. Put plainly: Anticococcidal activity against Eimeria maxima infected chick at 416 ppm, po. The format is functional, organism-based. The essentials: as §1
In data set [19] the test system is Eimeria acervulina. Put plainly: Anticococcidal activity against Eimeria acervulina infected chick at 416 ppm, po. Format: functional, organism-based. The essentials:
as §1

The subject of data set [20] is Eimeria maxima. The experiment in a line: Anticococcidal activity against Eimeria maxima infected chick at 28 mg/kg, ip. Format: functional, organism-based. The arrangement: dose 28 mg/kg. In short, it runs like this:
as §1

For data set [21], the system named is Eimeria tenella. Put plainly: Anticococcidal activity against Eimeria tenella infected chick at 416 ppm, po. The format is functional, organism-based. In short, it runs like this: as §1
Data set [22] relates to Eimeria mitis. The experiment in a line: Anticococcidal activity against Eimeria mitis infected chick at 416 ppm, po. Format: functional, organism-based. The essentials:
as §1

Data set [23] relates to Eimeria praecox. Put plainly: Anticococcidal activity against Eimeria praecox infected chick at 416 ppm, po. The format is functional. In short, it runs like this:
as §1

Data set [24] deals with Eimeria praecox. Put plainly: Anticococcidal activity against Eimeria praecox infected chick at 28 mg/kg, ip. On the set-up: dose 28 mg/kg. Format: functional, organism-based. In short, it runs like this:
as §1

Data set [25] concerns Eimeria mitis. Put plainly: Anticococcidal activity against Eimeria mitis infected chick at 28 mg/kg, ip. Format: functional, organism-based. On the set-up: dose 28 mg/kg. The essentials:
as §1

The test system of data set [26] is Eimeria acervulina. Put plainly: Anticococcidal activity against Eimeria acervulina infected chick at 28 mg/kg, ip. Format: functional, organism-based. On the set-up: dose 28 mg/kg. In short, it runs like this: as §1
Data set [27] relates to Eimeria tenella. The experiment in a line: Anticococcidal activity against Eimeria tenella infected chick at 28 mg/kg, ip. Format: functional, organism-based. On the set-up: dose 28 mg/kg. In short, it runs like this:
as §1

Structures are written as SMILES. The source made the active and inactive calls. No cut-off for these calls is given here. Bounds are passed on as bounds.

For `CCC(=O)CCCCC[C@@H]1NC(=O)[C@H]2CCCCN2C(=O)[C@H]([C@@H](C)CC)NC(=O)[C@H](Cc2cn(OC)c3ccccc23)NC1=O` [APICIDIN], the values for the Activity entry in [1] and in [2] were “Toxic” and “Non-toxic”, respectively. The EC50 in data set [3] was less than 280 nM.
For `CC1=C[C@@]2(C)O[C@@H](C)[C@@](C)(O)[C@H]2[C@@H]1/C=C/C=C/C=C/C=C/C1(C)C2OC(=O)C1(C)C(=O)C2C` (stereo partly drawn) [COCCIDIOSTATIN A], the Activity in data set [4] is recorded as 44%; in data set [10], 74%; in data set [11], 64%; in data set [12], “Non-toxic”; in data set [16], 59%. The outcome in data set [5], in [6], in data set [9] and in data set [15] was inactive. Also, the outcome in data set [7], in data set [8], in data set [13], in data set [14] and in data set [17] was Active.
Consider `CC(=C/C(C)=C\[C@]1(C)O[C@@H](C)[C@]2(C)O[C@@H]21)/C=C(C)\C=C(C)/C=C(\C)[C@@H]1OC(=O)C(C)(C)C(=O)[C@H]1C` [EMECORRGATIN A], for which the result in data set [18], in [19], in data set [20], in data set [21], in data set [22] and in [23] was inactive. In addition, the outcome in data set [24], in data set [25], in data set [26] and in [27] was inactive. For the same molecule, in data set [3], the EC50 was found to be 1390 nM.
